The results in this text go back to ChEMBL document CHEMBL2177085 (J Med Chem, 2012).

Test [1] has as its system MKN-45. Briefly: Cytotoxic activity against human MKN45 cells assessed as cell viability at 20 uM incubated for 5 days by MTT assay. In kind it is functional. Conditions: MKN-45, 120 h, read-out: Activity. The gist of the method:
(§1)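 MTT viability: exponentially growing cells, 10 000 viable cells/well in RPMI plated overnight, then exposed to test compounds for 3 days (HT-29, Molm-14) or 5 days (Mkn-45) at 37 °C, 5% CO2. MTT added for 4 h, then SDS/HCl solubilization overnight and absorbance read at 562 nm. Viability is expressed relative to untreated cells (100%). Triplicate.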

The test system of test [2] is MKN-45. Briefly: Cytotoxic activity against human MKN45 cells assessed as cell viability at 1 uM incubated for 5 days by MTT assay. In kind it is functional. The following applies: MKN-45, 120 h, read-out: Activity. The gist of the method: as §1
Test [3] concerns the target Protein kinase C epsilon type (Homo sapiens) (UniProt Q02156). Briefly: Inhibition of PKCepsilon assessed as enzyme residual activity at 10 uM relative to untreated control. The method, boiled down:
(§2)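 Residual kinase activity at 10 μM compound, determined by a commercial kinase profiling service (Millipore) across 15 kinases of different classes. Each compound tested in duplicate.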

In test [4] the test system is MKN-45. The test is described as follows: Cytotoxic activity against human MKN45 cells assessed as cell viability at 50 uM incubated for 5 days by MTT assay. It counts as functional. The following applies: MKN-45, 120 h, read-out: Activity. The method, boiled down: as §1
For test [5], the target named is Angiopoietin-1 receptor (Homo sapiens) (UniProt Q02763). The test is described as follows: Inhibition of TIE2 assessed as enzyme residual activity at 10 uM relative to untreated control. The method, boiled down:
as §2

In test [6] the target is Epidermal growth factor receptor (Homo sapiens) (UniProt P00533). Briefly: Inhibition of EGFR assessed as enzyme residual activity at 10 uM relative to untreated control. The method, boiled down:
as §2

Test [7] relates to MKN-45. The test is described as follows: Cytotoxic activity against human MKN45 cells assessed as cell viability at 5 uM incubated for 5 days by MTT assay. Conditions: MKN-45, 120 h, read-out: Activity. In kind it is functional. The gist of the method:
as §1

Test [8] deals with MKN-45. Briefly: Cytotoxic activity against human MKN45 cells assessed as cell viability at 10 uM incubated for 5 days by MTT assay. It counts as functional. Conditions: MKN-45, 120 h, read-out: Activity. The gist of the method:
as §1

Test [9] addresses Platelet-derived growth factor receptor beta (Homo sapiens) (UniProt P09619). Briefly: Inhibition of PDGFRbeta assessed as enzyme residual activity at 10 uM relative to untreated control. The gist of the method: as §2
In a further test the test system is HUVEC. The test is described as follows: Induction of apoptosis in human HUVEC assessed as accumulation at subG1 phase at 0.79 uM incubated for 4 days by flow cytometry (reference value: 15.4 +/- 1.5%). In kind it is functional.
Test [10] concerns MKN-45. The test is described as follows: Induction of apoptosis in human MKN45 assessed as accumulation at subG1 phase at 20 uM incubated for 7 days by flow cytometry (reference value: 10.9 +/- 3.2%). In kind it is functional.
Test [11] has as its target RAF proto-oncogene serine/threonine-protein kinase (Homo sapiens) (UniProt P04049). Briefly: Inhibition of c-RAF assessed as enzyme residual activity at 10 uM relative to untreated control. The gist of the method: as §2
Test [12] addresses Glycogen synthase kinase-3 beta (Homo sapiens, UniProt P49841). Briefly: Inhibition of GSK3beta. The method, boiled down:
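IC50 determined by a commercial kinase profiling service (Millipore IC50 Profiler); duplicate testing.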

For test [13], the target named is Protein kinase C alpha type (Homo sapiens) (UniProt P17252). The test is described as follows: Inhibition of PKCalpha assessed as enzyme residual activity at 10 uM relative to untreated control. The method, boiled down: as §2
Test [14] has as its system MKN-45. The test is described as follows: Induction of apoptosis in human MKN45 assessed as accumulation at subG1 phase at 15 uM incubated for 7 days by flow cytometry (reference value: 10.9 +/- 3.2%). It counts as functional.
Test [15] can be described thus: Inhibition of angiogenesis in chick embryo model assessed as reduction in vessel growth at 26 nM incubated for 24 hrs. In kind it is functional, Gallus gallus. The method, boiled down:
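White leghorn eggs incubated at 37.5 °C, 62% humidity. At 70 h, albumen removed and shell windowed. From 75 h, 15 agarose pellets (from a 26 mM DMSO stock in 2% agarose; final concentration 26 nM) placed on the area vasculosa.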

The test system of test [16] is MOLM-14. Briefly: Cytotoxic activity against human MOLM14 cells assessed as cell viability at 20 uM incubated for 3 days by MTT assay. It counts as functional. The following applies: MOLM-14, 72 h, read-out: Activity. The method, boiled down:
as §1

Test [17] deals with Receptor-type tyrosine-protein kinase FLT3 (Homo sapiens) (UniProt P36888). The test is described as follows: Inhibition of FLT3 assessed as enzyme residual activity at 10 uM relative to untreated control. The gist of the method:
as §2

In test [18] the target is Protein kinase C gamma type (Homo sapiens) (UniProt P05129). Briefly: Inhibition of PKCgamma assessed as enzyme residual activity at 10 uM relative to untreated control. The method, boiled down: as §2
Test [19] relates to MKN-45. The test is described as follows: Induction of apoptosis in human MKN45 assessed as accumulation at subG1 phase at 5 uM incubated for 7 days by flow cytometry (reference value: 10.9 +/- 3.2%). In kind it is functional.
Test [20] addresses Cyclin-dependent kinase 2/cyclin A (Homo sapiens) (UniProt P24941+P20248+P78396). Briefly: Inhibition of CDK2/cyclinA assessed as enzyme residual activity at 10 uM relative to untreated control. It counts as protein-complex assay. The gist of the method: as §2
The test system of test [21] is MOLM-14. The test is described as follows: Cytotoxic activity against human MOLM14 cells assessed as cell viability at 0.5 uM incubated for 3 days by MTT assay. It counts as functional. Conditions: MOLM-14, 72 h, read-out: Activity. The gist of the method: as §1
The target of test [22] is Vascular endothelial growth factor receptor 2 (Homo sapiens, UniProt P35968). Briefly: Inhibition of VEGFR2 assessed as enzyme residual activity at 10 uM relative to untreated control. The method, boiled down: as §2
Sequence of Vascular endothelial growth factor receptor 2 (P35968 whole entry): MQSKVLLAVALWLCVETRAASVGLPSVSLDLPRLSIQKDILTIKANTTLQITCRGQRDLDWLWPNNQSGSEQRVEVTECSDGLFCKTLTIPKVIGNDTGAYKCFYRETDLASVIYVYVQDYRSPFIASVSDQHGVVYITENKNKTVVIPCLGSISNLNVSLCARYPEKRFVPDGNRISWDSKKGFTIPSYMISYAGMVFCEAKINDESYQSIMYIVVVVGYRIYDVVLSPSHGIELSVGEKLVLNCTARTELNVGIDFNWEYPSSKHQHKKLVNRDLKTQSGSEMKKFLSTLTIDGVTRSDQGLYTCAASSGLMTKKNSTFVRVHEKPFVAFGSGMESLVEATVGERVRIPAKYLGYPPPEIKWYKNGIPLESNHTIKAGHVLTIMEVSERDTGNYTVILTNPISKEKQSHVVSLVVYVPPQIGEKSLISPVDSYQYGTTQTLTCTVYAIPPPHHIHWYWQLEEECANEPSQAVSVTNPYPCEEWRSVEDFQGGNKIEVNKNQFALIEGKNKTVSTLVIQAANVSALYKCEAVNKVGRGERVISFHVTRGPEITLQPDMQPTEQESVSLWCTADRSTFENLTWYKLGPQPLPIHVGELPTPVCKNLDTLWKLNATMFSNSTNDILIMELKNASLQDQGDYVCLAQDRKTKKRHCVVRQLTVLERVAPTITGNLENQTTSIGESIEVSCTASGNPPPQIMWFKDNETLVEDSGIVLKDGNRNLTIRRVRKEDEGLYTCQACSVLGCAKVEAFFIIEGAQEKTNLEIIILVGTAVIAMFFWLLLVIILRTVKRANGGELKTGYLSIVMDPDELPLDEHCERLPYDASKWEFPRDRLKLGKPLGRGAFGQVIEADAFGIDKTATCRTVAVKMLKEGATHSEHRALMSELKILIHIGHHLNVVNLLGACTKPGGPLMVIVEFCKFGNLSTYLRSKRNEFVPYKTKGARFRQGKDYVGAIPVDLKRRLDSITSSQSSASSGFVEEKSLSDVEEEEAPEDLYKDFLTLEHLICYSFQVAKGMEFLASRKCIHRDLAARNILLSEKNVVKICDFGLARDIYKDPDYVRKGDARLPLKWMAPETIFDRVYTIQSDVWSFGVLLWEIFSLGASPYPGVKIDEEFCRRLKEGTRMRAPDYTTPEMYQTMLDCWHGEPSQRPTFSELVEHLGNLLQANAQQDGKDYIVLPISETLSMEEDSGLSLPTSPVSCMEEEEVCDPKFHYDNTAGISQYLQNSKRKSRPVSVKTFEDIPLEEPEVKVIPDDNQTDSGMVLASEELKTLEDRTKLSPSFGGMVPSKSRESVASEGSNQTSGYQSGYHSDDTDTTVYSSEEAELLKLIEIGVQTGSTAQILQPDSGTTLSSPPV
Test [23] has as its system MKN-45. Briefly: Induction of apoptosis in human MKN45 assessed as accumulation at subG1 phase at 10 uM incubated for 7 days by flow cytometry (reference value: 10.9 +/- 3.2%). In kind it is functional.

Sequence of Epidermal growth factor receptor (Homo sapiens) (P00533 whole entry): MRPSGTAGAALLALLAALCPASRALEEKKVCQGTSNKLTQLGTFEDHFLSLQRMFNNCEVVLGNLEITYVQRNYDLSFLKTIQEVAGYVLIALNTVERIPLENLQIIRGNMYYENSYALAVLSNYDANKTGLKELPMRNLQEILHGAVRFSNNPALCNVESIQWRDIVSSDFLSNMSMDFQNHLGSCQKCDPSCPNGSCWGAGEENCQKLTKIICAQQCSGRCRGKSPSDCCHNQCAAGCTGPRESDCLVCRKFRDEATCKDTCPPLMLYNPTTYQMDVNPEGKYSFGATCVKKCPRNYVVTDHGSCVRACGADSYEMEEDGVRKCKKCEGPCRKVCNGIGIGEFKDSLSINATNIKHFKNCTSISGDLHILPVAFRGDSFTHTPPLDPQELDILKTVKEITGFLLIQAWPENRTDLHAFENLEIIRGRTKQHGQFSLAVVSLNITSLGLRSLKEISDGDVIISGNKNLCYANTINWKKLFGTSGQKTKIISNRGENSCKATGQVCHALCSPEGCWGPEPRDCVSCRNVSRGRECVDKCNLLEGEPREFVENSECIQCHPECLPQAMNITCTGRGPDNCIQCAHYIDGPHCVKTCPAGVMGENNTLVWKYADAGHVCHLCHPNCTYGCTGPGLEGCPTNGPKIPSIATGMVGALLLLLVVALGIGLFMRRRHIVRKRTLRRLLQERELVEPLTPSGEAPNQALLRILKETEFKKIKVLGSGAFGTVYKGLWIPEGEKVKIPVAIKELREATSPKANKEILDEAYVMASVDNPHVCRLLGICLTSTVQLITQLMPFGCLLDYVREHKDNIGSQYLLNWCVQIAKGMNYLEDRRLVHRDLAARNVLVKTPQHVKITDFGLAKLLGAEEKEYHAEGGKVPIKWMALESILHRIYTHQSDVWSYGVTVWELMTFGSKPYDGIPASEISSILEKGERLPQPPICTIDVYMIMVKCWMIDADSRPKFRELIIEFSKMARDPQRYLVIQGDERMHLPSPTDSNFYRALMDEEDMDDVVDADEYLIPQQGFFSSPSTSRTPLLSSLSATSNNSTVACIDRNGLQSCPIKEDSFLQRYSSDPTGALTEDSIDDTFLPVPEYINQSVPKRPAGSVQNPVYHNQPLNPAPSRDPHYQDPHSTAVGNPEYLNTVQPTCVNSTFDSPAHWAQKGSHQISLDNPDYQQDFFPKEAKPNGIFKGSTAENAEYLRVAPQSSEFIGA
Sequence of Receptor-type tyrosine-protein kinase FLT3 (Homo sapiens) (P36888 whole entry): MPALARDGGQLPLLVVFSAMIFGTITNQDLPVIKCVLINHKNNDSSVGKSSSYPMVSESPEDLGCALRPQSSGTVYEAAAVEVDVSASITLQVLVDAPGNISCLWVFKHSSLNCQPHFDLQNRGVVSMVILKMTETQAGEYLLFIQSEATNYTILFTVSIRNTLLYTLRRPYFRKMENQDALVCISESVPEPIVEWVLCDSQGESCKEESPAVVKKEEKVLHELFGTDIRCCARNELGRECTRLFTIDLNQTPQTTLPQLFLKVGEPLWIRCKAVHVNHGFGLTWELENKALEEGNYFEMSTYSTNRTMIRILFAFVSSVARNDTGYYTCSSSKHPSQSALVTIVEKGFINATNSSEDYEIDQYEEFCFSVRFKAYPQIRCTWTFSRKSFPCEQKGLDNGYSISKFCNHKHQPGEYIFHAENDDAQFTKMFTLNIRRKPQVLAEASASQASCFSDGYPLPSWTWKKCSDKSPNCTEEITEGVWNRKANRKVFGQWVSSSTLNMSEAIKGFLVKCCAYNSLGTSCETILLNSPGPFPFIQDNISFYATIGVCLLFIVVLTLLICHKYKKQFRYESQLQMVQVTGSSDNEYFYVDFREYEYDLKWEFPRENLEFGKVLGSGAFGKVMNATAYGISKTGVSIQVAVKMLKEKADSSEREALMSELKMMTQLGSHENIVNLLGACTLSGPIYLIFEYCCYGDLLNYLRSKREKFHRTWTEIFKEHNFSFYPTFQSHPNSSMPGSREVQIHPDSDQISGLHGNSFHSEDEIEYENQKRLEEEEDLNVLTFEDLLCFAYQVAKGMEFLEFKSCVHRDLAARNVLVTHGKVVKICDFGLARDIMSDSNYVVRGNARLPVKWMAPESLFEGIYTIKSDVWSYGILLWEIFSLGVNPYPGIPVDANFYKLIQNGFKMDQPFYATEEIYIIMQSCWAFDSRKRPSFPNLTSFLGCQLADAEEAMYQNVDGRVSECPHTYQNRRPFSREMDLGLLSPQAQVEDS
Sequence of Glycogen synthase kinase-3 beta (P49841 whole entry): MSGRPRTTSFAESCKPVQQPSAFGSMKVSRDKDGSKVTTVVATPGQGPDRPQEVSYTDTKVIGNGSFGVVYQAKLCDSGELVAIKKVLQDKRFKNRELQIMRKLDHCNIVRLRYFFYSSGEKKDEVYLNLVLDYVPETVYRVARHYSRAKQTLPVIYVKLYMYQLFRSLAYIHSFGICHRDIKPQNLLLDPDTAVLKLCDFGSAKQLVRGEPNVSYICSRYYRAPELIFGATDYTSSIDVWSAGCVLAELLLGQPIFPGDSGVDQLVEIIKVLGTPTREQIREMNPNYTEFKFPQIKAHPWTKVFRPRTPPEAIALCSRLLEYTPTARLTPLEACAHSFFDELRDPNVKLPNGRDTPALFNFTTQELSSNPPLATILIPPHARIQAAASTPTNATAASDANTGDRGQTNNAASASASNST
Sequence of Protein kinase C epsilon type (Homo sapiens) (Q02156 whole entry): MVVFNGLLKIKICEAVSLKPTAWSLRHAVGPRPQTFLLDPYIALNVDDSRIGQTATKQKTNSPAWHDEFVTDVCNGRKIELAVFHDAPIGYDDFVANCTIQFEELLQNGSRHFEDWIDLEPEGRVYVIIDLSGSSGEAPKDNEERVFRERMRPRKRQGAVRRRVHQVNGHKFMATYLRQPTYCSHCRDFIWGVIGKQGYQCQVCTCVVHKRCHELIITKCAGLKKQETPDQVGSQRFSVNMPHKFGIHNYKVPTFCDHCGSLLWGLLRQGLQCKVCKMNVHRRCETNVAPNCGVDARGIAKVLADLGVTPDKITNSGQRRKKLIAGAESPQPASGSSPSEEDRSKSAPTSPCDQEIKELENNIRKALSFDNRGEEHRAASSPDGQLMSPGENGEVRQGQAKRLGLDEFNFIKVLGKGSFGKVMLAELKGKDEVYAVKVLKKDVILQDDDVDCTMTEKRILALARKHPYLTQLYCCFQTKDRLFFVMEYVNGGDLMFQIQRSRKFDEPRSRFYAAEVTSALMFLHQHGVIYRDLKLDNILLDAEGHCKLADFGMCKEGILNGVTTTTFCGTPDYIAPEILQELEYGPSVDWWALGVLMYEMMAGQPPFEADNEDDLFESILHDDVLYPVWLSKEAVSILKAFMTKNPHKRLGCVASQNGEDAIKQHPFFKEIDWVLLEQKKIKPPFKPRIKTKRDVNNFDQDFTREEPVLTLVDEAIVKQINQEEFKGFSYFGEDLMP

Turning to `COc1cc(C2=C(c3c[nH]c4cnccc34)C(=O)NC2=O)cc(OC)c1OC`, the viability at 20 µM in the test with MKN-45 [1] was 101%; in the test with MOLM-14 [16] it was 5.39%. For the same compound, in the test with MKN-45 [2], the viability at 1 µM came to 107%. The Activity in test [3] is 75%; in [5], 116%; in test [6], 111%; in test [9], 106%; in the test on HUVEC, 48%; in the test on MKN-45 [10], 28.3%. Also, the Activity in [11] was determined as 117%; in [13], 80%; with MKN-45 [14], 22.9%; in [17] it was 0%; in test [18] it was 83%; with MKN-45 [19], 15.8%. Further, the results for the Activity (in test [20]; in test [22]; in the test on MKN-45 [23]) were 88%, 1% and 16.5%, respectively. The viability at 50 µM in the test with MKN-45 [4] was 68.6%. For the same compound, the viability at 5 µM in the test with MKN-45 [7] was determined as 105%. Also, the viability at 10 µM in the test with MKN-45 [8] came out at 108%. Besides, in [12], the IC50 was determined as 9 nM. The “inhibition (INH)” value in test [15] is on record as 32%. Also, in the test on MOLM-14 [21], the viability at 0.5 µM was determined as 73.4%.
